This note sets out measurements from ChEMBL document CHEMBL1125478, “The discovery of (2S,3S)-cis-2-(diphenylmethyl)-N-[(2-methoxyphenyl)methyl]-1- azabicyclo[2.2.2]-octan-3-amine as a novel, nonpeptide substance P antagonisst” (J Med Chem, 1992).

The term inhibition in vivo denotes the drop in the measured response relative to a control, in per cent. Usually Inhibition stands for the change of the read-out against control, counted positive when it falls. The term ED50 denotes the midpoint of the dose-response relation. High values mean weaker potency, low ones greater potency. A word on the IC50: it is the point on the concentration scale where inhibition reaches its midpoint. Higher therefore signals a need for much substance.

One assay concerns Rattus norvegicus. Kind of assay: Inhibition of SP-induced salvation after intraperitoneal administration of the durg at a concentration of 50 mg/kg in rats. The assay is classed as functional. The note with it: ip. The gist of the method: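 Fasted male Sprague-Dawley rats given compound 50 mg/kg ip in 0.05 N HCl, or saline, 30 min before SP 4.7 nmol/kg by tail vein under pentobarbital. Saliva collected on preweighed swabs until response subsided (about 4 min), weighed. Percent inhibition of SP response.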

Assay [1] relates to Cavia porcellus. The assay can be described thus: (§1) Inhibition of SP-induced plasma extravasation in guinea pig after peroral administration at a dose 15 mg/kg. The format is functional. The note with it: route oral. Put shortly:
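Male Hartley guinea pigs (350-400 g), pentobarbital-anaesthetised; Evans Blue 30 mg/kg iv, then 5 min later SP (20 nM, 50 μL/site) intradermally. Dorsal skin punches extracted in formamide 24 h, 60 °C; OD 600 nm.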

The species named for assay [2] is Cavia porcellus. The assay can be described thus: Inhibition of capsaicin-induced plasma extravasation after 10 mL injection of 30 uM capsaicin in to the peritoneal cavity of guinea pig ureter. The format is functional. The gist of the method: (§2)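 Fasted male Hartley guinea pigs (300-400 g), pentobarbital-anaesthetised; Evans Blue 30 mg/kg iv, then capsaicin 30 μM, 10 mL intraperitoneally. Compound 10 mg/kg po 1 h prior. Ureter removed after 10 min, formamide-extracted 24 h at 60 °C, OD 600 nm.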

Assay [3] deals with Cavia porcellus. The assay can be described thus: Inhibition of capsaicin-induced plasma extravasation in guinea pig ureter after intraperitoneal injection. The format is functional. The note with it: ip. Put shortly: as §2
The target of another assay is Substance-P receptor (Homo sapiens, UniProt P25103). Kind of assay: Binding affinity towards Tachykinin receptor 1 in human IM-9 cells using [3H]-substance P as ligand. The format is cell-based. Put shortly: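 Displacement of [³H]SP (0.5 nM final) from human IM-9 cell preparation in 50 mM TRIS-HCl pH 7.7 with MnCl2, BSA, bacitracin, leupeptin, […], phosphoramidon; 20 min, room temperature, dark. Filtration on polyethylenimine-soaked GF/B filters, scintillation counting. IC50 from six-point curves, duplicates; mean ± SEM of three experiments.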

In a further assay the target is T1, Neuromedin-K receptor (Cavia porcellus, UniProt P30098).
T1 sequence (P30098 whole entry): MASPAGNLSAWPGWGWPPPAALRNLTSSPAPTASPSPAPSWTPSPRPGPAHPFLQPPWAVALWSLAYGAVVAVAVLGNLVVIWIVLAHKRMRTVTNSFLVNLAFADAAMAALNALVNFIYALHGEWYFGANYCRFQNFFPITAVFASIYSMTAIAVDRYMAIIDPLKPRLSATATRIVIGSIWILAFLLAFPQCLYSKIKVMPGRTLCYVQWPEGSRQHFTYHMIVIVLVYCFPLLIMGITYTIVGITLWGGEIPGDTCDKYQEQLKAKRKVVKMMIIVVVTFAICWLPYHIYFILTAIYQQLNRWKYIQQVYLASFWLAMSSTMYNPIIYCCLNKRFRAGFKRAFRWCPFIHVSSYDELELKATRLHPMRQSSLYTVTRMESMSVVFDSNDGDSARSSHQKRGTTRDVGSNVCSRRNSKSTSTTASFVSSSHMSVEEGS
The assay can be described thus: Inhibitory activity against Tachykinin receptor 3 in guinea pig cortex [125I]-BH-eledoisin as radioligand. The gist of the method: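 Guinea pig cortical membranes (6 mg/mL) in 50 mM Tris-HCl with 1 mM MnCl₂, 50 μg/mL chymostatin, 0.02% BSA and 0.1 nM [¹²⁵I]BH-eledoisin final, with test compound, 60 min at 22 °C. Nonsaturable binding defined with 1 μM eledoisin. Filtration and radioactivity counting.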

In another assay the target is T2, Substance-K receptor (Mesocricetus auratus, UniProt P51144).
T2 sequence (P51144 whole entry): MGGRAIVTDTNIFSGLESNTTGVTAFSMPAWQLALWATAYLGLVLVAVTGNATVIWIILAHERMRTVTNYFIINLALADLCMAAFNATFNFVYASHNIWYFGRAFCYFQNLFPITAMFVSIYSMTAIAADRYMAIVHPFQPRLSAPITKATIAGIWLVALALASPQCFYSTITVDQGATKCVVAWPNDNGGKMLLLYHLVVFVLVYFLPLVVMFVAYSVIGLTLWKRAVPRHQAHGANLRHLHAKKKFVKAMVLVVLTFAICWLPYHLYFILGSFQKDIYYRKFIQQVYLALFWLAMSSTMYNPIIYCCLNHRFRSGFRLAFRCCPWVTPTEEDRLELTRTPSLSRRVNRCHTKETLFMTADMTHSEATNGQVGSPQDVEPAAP
Kind of assay: Inhibitory activity against [125I]neurokinin binding to Tachykinin receptor 2 in hamster urinary bladder.

The subject of assay [4] is Cavia porcellus. The assay is described as §1. The format is functional. The note with it: route oral. The gist of the method:
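Male Hartley guinea pigs (350-400 g), pentobarbital-anaesthetised; Evans Blue 30 mg/kg iv, then 5 min later SP (20 nM, 50 μL/site) intradermally. Compound 15 mg/kg po 1 h before SP. Dorsal skin punches extracted in formamide 24 h, 60 °C; OD 600 nm. Percent inhibition or ED50 with 95% confidence limits.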
This is another data set of the same source.

The species entered for assay [5] is Cavia porcellus. Kind of assay: Ability to block SP-induced excitation of neurons in the locus coeruleus in guinea pig brain. The assay is classed as functional.

Chain of Substance-P receptor (P25103 whole entry): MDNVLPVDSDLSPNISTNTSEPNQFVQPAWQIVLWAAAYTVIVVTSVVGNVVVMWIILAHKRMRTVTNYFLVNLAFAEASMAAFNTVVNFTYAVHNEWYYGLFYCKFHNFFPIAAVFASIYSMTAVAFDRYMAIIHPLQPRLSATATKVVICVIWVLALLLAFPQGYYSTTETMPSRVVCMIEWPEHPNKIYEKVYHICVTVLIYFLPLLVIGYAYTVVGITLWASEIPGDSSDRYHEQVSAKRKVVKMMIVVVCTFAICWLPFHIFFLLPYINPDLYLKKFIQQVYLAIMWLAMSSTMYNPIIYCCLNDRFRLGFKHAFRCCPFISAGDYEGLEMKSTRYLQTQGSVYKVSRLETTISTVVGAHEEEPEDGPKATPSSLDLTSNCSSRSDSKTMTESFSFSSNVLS

Turning to `Clc1cccc(CN[C@H]2C3CCN(CC3)[C@H]2C(c2ccccc2)c2ccccc2)c1`, in the assay with Rattus norvegicus, the inhibition in vivo at 50 mg/kg was under 52.8%. Further, the inhibition in vivo at 15 mg/kg with Cavia porcellus [1] is -6%. In addition, the Inhibition in the assay listed under Cavia porcellus [2] is listed as 23%.
For `COc1ccccc1CN[C@@H]1C2CCN(CC2)[C@@H]1C(c1ccccc1)c1ccccc1`, the inhibition in vivo at 50 mg/kg in the assay with Rattus norvegicus is under 66.9%. In the assay on Cavia porcellus [3], the ED50 is 6 mg/kg. In addition, the inhibition in vivo at 15 mg/kg in the assay on Cavia porcellus [1] was 39%.
Take `COc1ccccc1CN(C)[C@H]1C2CCN(CC2)[C@H]1C(c1ccccc1)c1ccccc1`: the inhibition in vivo at 15 mg/kg in the assay on Cavia porcellus [1] was 13%. Besides, in the assay filed under Cavia porcellus [2], the Inhibition is on record as -13%.
In the case of `Clc1ccc(CN[C@H]2C3CCN(CC3)[C@H]2C(c2ccccc2)c2ccccc2)cc1`, the inhibition in vivo at 50 mg/kg in the assay on Rattus norvegicus is under 27%. The inhibition in vivo at 15 mg/kg in the assay with Cavia porcellus [1] was found to be 8%. Moreover, the Inhibition in the assay listed under Cavia porcellus [2] is given as 34%.
Consider `COc1ccccc1CN[C@H]1C2CCN(CC2)[C@H]1Cc1ccccc1`, for which, in the assay on Rattus norvegicus, the inhibition in vivo at 50 mg/kg stood at 0%. The IC50 on Substance-P receptor is 487 nM. Also, the inhibition in vivo at 15 mg/kg in the assay on Cavia porcellus [1] turned out to be 35%. Besides, in the assay filed under Cavia porcellus [2], the Inhibition is -30%.
As for `COc1ccccc1CN[C@H]1C2CCN(CC2)[C@@H]1C(c1ccccc1)c1ccccc1`, the inhibition in vivo at 50 mg/kg in the assay on Rattus norvegicus is 11.3%. The inhibition in vivo at 15 mg/kg with Cavia porcellus [1] amounted to 28%. In addition, the Inhibition in the assay filed under Cavia porcellus [2] amounted to 18%.
`CCc1ccccc1CN[C@H]1C2CCN(CC2)[C@H]1C(c1ccccc1)c1ccccc1`: the inhibition in vivo at 50 mg/kg in the assay with Rattus norvegicus was found to be 16.7%. The IC50 on Substance-P receptor was 16.7 nM. The ED50 in the assay on Cavia porcellus [3] worked out at 4 mg/kg. Besides, the inhibition in vivo at 15 mg/kg in the assay on Cavia porcellus [1] was 79%.
Regarding `Clc1ccccc1CN[C@H]1C2CCN(CC2)[C@H]1C(c1ccccc1)c1ccccc1`, the inhibition in vivo at 50 mg/kg in the assay with Rattus norvegicus is under 43.9%. This compound came in with an ED50 in the assay on Cavia porcellus [3] of 7 mg/kg. The inhibition in vivo at 15 mg/kg in the assay on Cavia porcellus [1] worked out at 38%.
For `c1ccc(CN[C@H]2C3CCN(CC3)[C@H]2C(c2ccccc2)c2ccccc2)cc1`, the inhibition in vivo at 50 mg/kg in the assay with Rattus norvegicus worked out at 0%. This compound returned an IC50 on Substance-P receptor of 16 nM. Further, in the assay on Cavia porcellus [1], the inhibition in vivo at 15 mg/kg was -9%. Moreover, in the assay filed under Cavia porcellus [2], the Inhibition is on record as -21%.
With `COc1ccccc1CN[C@H]1C2CCN(CC2)[C@H]1C(c1ccccc1)c1ccccc1` [CP-96345], the inhibition in vivo at 50 mg/kg in the assay with Rattus norvegicus is under 76.2%. Further, the IC50 on Neuromedin-K receptor is over 10000 nM; on Substance-K receptor, over 10000 nM; in the assay listed under Cavia porcellus [5], 90 nM. For the same compound, the ED50 in the assay on Cavia porcellus [4] amounted to 4.4 mg/kg; with Cavia porcellus [3] it was 2.3 mg/kg.
In turn, `COc1ccccc1CN[C@H]1C2CCC(CC2)[C@H]1C(c1ccccc1)c1ccccc1` came in with an IC50 on Substance-P receptor of over 32000 nM. Also, the inhibition in vivo at 15 mg/kg in the assay on Cavia porcellus [1] was -9%. For the same compound, the Inhibition in the assay filed under Cavia porcellus [2] is -67%.
